The source made the active and inactive calls.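 Rule for the calls, unless noted: active = visually confirmed hit in the image check and inhibition above 20%; inconclusive = visually confirmed hit but inhibition not above 20%; inactive = no visual hit in the image check.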
Legend:
[1] = inhibitors of TNFa-induced NFkB p65 translocation, primary screen, imaging, HUVEC, MLSMR starter and 10KST1 sets (AID 438;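 active = inhibition above 20% together with a positive visual image hit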;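 note: compound added about 3h40 before a 20 min TNFalpha stimulation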;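 for inhibition: signal is the nuclear over cytoplasmic p65 intensity ratio per well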); details: HUVEC TNFa-induced p65 nuclear translocation; cell count: measured here: nuclei count (cytotoxicity indicator), at 2.08 µM; inhibition: at 2 µM, stronger effect = higher value, 0% TNFa-plus-vehicle, 100% no-TNFa wells
[2] = reduction of polyQ htt aggregates in cells – imaging, exon1htt(103Q)mCFP cells, high-content imaging, primary screen (AID 483;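 active = visual image review flags a hit and inhibition of aggregation exceeds 20%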;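 note: compound exposure lasted 3 days before fixation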;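 for nuclei count: percent of the per-plate median nuclei count of sample wells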); details: exon1htt(103Q)mCFP cell line, aggregate imaging, at 2 µM; inhibition of aggregation: stronger effect = higher value; nuclei count: measured here: cell count, toxicity
[3] = endothelial E-selectin expression blockers – imaging, HUVEC, immunofluorescence, MLSMR starter and 10KST1 sets, primary screen (AID 487); details: HUVEC TNFalpha-induced E-selectin immunofluorescence imaging, at 2 µM; inhibition: stronger effect = higher value; nuclei count: measured here: cell number, toxicity;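 for inhibition: signal is fraction of cell area covered by stained E-selectin grains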;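 for nuclei count: 100% = median nuclei count of all wells on the same plate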
[4] = molecular target: Voltage-gated potassium channel subunit beta-2 (Rattus norvegicus) (UniProt P62483); assay: inhibitors of rat Kvbeta2 reductase activity – biochemical, NADPH fluorescence, primary screen (AID 622;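 active = fluorescence slope higher than the sample average by over 3 SD, cut at about -0.22 in these data, passing the limit was not always enough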;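 note: slope of raw intensity against log time taken from 70 to 1610 s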); details: recombinant KvBeta, 4-cyanobenzaldehyde reduction, at 10 µM, stronger effect = higher value
Sequence of Voltage-gated potassium channel subunit beta-2 (Rattus norvegicus) (P62483 whole entry, looked up): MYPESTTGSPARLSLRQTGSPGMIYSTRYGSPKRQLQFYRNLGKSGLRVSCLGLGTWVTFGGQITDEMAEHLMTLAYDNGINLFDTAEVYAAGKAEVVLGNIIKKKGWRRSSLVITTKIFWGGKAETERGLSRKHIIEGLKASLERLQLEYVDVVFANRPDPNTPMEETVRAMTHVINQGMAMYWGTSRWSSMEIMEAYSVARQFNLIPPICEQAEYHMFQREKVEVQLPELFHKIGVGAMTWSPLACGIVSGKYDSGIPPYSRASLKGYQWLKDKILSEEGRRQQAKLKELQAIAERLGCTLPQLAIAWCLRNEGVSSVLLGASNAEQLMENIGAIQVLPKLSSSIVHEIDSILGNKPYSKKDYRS

[5] = molecular target: Voltage-gated potassium channel subunit beta-2 (Rattus norvegicus) (UniProt P62483); assay: enhancers of rat Kvbeta2 NADPH turnover – biochemical, NADPH fluorescence, primary screen (AID 623;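 active = NADPH fluorescence slope more negative than the mean of all samples by about 3 SD, 99.7% confidence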;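 note: fluorescence intensity change per second fitted from 20 to 320 s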); details: Recombinant KvBeta, NADPH fluorescence decrease slope, 10 min; at 10 µM; stronger effect = lower value
[6] = molecular target: Muscarinic acetylcholine receptor M4 (Homo sapiens) (UniProt P08173); assay: M4-linked GIRK flux change, two-sided – cell-based, HEK293 M4/GIRK, thallium flux, BTC-AM, M4 allosteric agonist project, primary screen (AID 625;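 active = fluorescence slope after compound addition differing from the mean of all tested samples at 99.7% confidence, mostly higher but some lower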;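 note: thallium influx through GIRK channels coupled to M4 in HEK293 cells with BTC-AM dye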); details: at 10 µM, actives lie on both sides
Sequence of Muscarinic acetylcholine receptor M4 (Homo sapiens) (P08173 whole entry, looked up): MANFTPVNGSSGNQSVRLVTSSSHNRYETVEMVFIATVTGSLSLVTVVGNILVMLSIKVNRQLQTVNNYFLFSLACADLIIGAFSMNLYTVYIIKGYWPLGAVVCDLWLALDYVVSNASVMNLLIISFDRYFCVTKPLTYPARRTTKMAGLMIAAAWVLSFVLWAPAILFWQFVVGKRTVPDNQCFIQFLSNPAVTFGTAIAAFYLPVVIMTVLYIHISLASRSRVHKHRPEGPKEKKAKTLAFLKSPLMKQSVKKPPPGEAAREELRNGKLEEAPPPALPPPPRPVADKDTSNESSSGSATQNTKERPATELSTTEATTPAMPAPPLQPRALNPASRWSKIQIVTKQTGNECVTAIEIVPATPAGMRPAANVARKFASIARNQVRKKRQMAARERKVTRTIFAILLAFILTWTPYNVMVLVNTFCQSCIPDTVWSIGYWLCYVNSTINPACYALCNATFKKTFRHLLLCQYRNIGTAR
How it was run: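 Material – HEK293 cells with M4 receptor and GIRK channels · Buffer or medium – pH 7.3 thallium assay buffer · Doses – one dose, 10 µM final · Timing – cells overnight at 37 °C, BTC-AM loading 1 h, reads 2 min total · Measured by – kinetic fluorescence with BTC-AM dye · Controls – carbachol and DMSO controls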

[7] = blockers of RIG-like receptor reporter activation – cell-based, Sendai virus stimulus, luciferase, 10K MLSCN set, TLR/RLR signaling modifier project, primary screen (AID 602276;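 active = inhibition at or above 50% at 10 µM; inactive = inhibition below 50%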;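 note: firefly luciferase from ISG56 promoter only with Renilla not read in this screen; 0% = Sendai virus plus DMSO and 100% = medium plus DMSO without virus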); details: HEK293 RL24 IRF3 luciferase reporter, at 10 µM, stronger effect = higher value
[8] = TLR3 IRF3 reporter activation blockers – cell-based, poly I:C stimulus, luciferase, 10K MLSCN set, primary screen (AID 602277;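 active = inhibition of the reporter signal at or above 50%; inactive = inhibition below 50%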); details: HEK293-TLR3 RL24 IRF3 luciferase reporter, at 10 µM, stronger effect = higher value

Row | Structure (SMILES) | cell count [1] | inhibition [1] | inhibition of aggregation [2] | nuclei count [2] | inhibition [3] | nuclei count [3] | fluorescence slope [4] | NADPH fluorescence slope [5] | fluorescence slope [6] | inhibition [7] | inhibition [8]
1 | O=C1CC(c2ccco2)CC(O)=C1C=NCCN1CCNCC1 (stereo not drawn) | 315 | -8.1% (inactive) | -0.5% (inactive) | 114% | -35% (inactive) | 122% | -0.595 (inactive) | 9e-06 (inactive) | 0.00594 (inactive) | 22.6% (inactive) | 31.6% (inactive)
2 | CCOC(=O)Cn1nnnc1CN(Cc1ccc(OC)cc1)Cc1cc2cc(C)cc(C)c2[nH]c1=O | 614 | 6.2% (inactive) | -1.3% (inactive) | 117% | -50.4% (inactive) | 117% | -0.595 (inactive) | -3.9e-05 (inactive) | 0.00531 (inactive) | -8.1% (inactive) | -1.09% (inactive)
3 | CC(C)CC(c1nnnn1C1CCCC1)N1CCN(c2ccccc2F)CC1 (stereo not drawn) | 384 | -3.6% (inactive) | 6.8% (inactive) | 91.4% | -26.9% (inactive) | 109% | -0.589 (inactive) | 2e-05 (inactive) | 0.00507 (inactive) | 15.2% (inactive) | 26.4% (inactive)
4 | c1nnc(NC2=NCCCCC2)s1 | 630 | -18.3% (inactive) | 0.1% (inactive) | 105% | 33.9% (inactive) | 124% | -0.346 (inactive) | -1.1e-05 (inactive) | 0.00597 (inactive) | -16.9% (inactive) | -29.4% (inactive)
5 | Cc1cc(S(=O)(=O)n2cnc3ccccc32)c(C)cc1Cl | 449 | -11.9% (inactive) | 25.3% (inactive) | 78% | 8% (inactive) | 113% | -0.473 (inactive) | 1.7e-06 (inactive) | 0.00564 (inactive) | 1.42% (inactive) | 14.8% (inactive)
6 | Nc1nc(CN2CCN(Cc3ccc4c(c3)OCO4)CC2)nc(Nc2ccccc2)n1 | 652 | 6.8% (inactive) | -1.8% (inactive) | 116% | -9.3% (inactive) | 115% | -0.578 (inactive) | -4.8e-05 (inactive) | 0.00565 (inactive) | 10.9% (inactive) | 22.6% (inactive)
7 | NS(=O)(=O)c1ccc(NCc2c(F)cccc2Cl)cc1 | 300 | -3% (inactive) | 36.6% (inactive) | 79.8% | 38.8% (inactive) | 99.4% | -0.515 (inactive) | -0.000161 (inactive) | 0.00288 (inactive) | 8.08% (inactive) | -2.77% (inactive)
8 | CCCc1nn(CCc2ccccn2)c(N)c1CC | 613 | -9.1% (inactive) | 7.2% (inactive) | 105% | -43.2% (inactive) | 140% | -0.372 (inactive) | 5.8e-05 (inactive) | 0.00633 (inactive) | 14.8% (inactive) | 21.5% (inactive)
9 | Cc1ccc(S(=O)(=O)N(C)Cc2cc3ccccc3[nH]c2=O)cc1 | 544 | -5% (inactive) | 12.8% (inactive) | 99.8% | 29.4% (inactive) | 104% | -0.52 (inactive) | -0.000101 (inactive) | 0.00517 (inactive) | 8.78% (inactive) | 70.5% (active)
10 | Fc1ccccc1-c1nc(-c2ccccc2)no1 | 632 | 13.8% (inactive) | 3.3% (inactive) | 103% | -5.4% (inactive) | 97.2% | -0.554 (inactive) | -7.9e-05 (inactive) | 0.00608 (inactive) | -27.9% (inactive) | -60% (inactive)
11 | COc1ccccc1-c1cn[nH]c(=S)n1 | 428 | 1.6% (inactive) | 4.2% (inactive) | 93% | -41.2% (inactive) | 101% | -0.576 (inactive) | 2.7e-05 (inactive) | 0.00535 (inactive) | -32.7% (inactive) | -25.8% (inactive)
12 | O=C(CCCn1c(=S)[nH]c2ccccc2c1=O)N1CCCCC1 | 452 | -6.2% (inactive) | 6.5% (inactive) | 123% | 1.4% (inactive) | 106% | -0.451 (inactive) | 2.5e-05 (inactive) | 0.00588 (inactive) | -0.408% (inactive) | 6.14% (inactive)
13 | CC(Oc1ccc2oc(-c3ccccc3)c(C(=O)O)c2c1)C(=O)O (stereo not drawn) | 371 | 10.6% (inactive) | 9% (inactive) | 104% | 27.6% (inactive) | 89.9% | -0.158 (inactive) | -5.4e-05 (inactive) | 0.00531 (inactive) | 7.55% (inactive) | 16.2% (inactive)
14 | CCOC(=O)c1cnn(-c2ncnc3c2cnn3Cc2ccccc2)c1N | 410 | -4.6% (inactive) | 8.7% (inactive) | 100% | -19.2% (inactive) | 118% | -0.51 (inactive) | 1.3e-05 (inactive) | 0.0057 (inactive) | 17.2% (inactive) | 17.4% (inactive)
15 | CC(=O)Nc1ccc(NC2=CC(=O)CC(C)(C)C2)cc1 | 424 | 1% (inactive) | 14% (inactive) | 107% | -60% (inactive) | 119% | -0.541 (inactive) | -5.8e-05 (inactive) | 0.00709 (inactive) | 18.6% (inactive) | 17.5% (inactive)
16 | COc1ccc(C2=Nn3c(nnc3-c3cccnc3)SC2)cc1 | 367 | -0.8% (inactive) | 6.7% (inactive) | 104% | 25.5% (inactive) | 109% | -0.464 (inactive) | 1.1e-05 (inactive) | 0.00808 (inactive) | 5.59% (inactive) | 7.82% (inactive)
17 | CCOc1ccc(OCc2cccc(C(=O)O)c2)cc1 | 600 | 3.8% (inactive) | -11.5% (inactive) | 112% | -68% (inactive) | 116% | -0.551 (inactive) | -2.8e-05 (inactive) | 0.00598 (inactive) | -46.2% (inactive) | -87.1% (inactive)
18 | O=C(Nc1cccc2c1CCCC2)C1CCN(c2nnnn2-c2ccccc2)CC1 | 653 | 1.7% (inactive) | 0.3% (inactive) | 109% | -20.6% (inactive) | 109% | -0.566 (inactive) | 2.3e-05 (inactive) | 0.00472 (inactive) | 10.2% (inactive) | 10.8% (inactive)
19 | CCCCOc1ccc(NC(=O)Cn2c(=O)ccc3c(C)cc(C)nc32)cc1 | 400 | 5.6% (inactive) | 11.8% (inactive) | 88.5% | -342% (inactive) | 149% | -0.565 (inactive) | 8.6e-06 (inactive) | 0.0062 (inactive) | 15.2% (inactive) | 20.7% (inactive)
20 | CCCC(O)(CCN(C)C)c1ccc(OC)cc1 (stereo not drawn) | 701 | 6.7% (inactive) | 18.4% (inactive) | 95.2% | -50.6% (inactive) | 87.3% | -0.543 (inactive) | -8.4e-06 (inactive) | 0.00506 (inactive) | 21.2% (inactive) | 29.6% (inactive)
21 | CC(C)C(=O)Nc1nnc(CCc2nnc(NC(=O)C(C)C)s2)s1 | 793 | -10.1% (inactive) | 9.8% (inactive) | 89.2% | -80.3% (inactive) | 114% | -0.552 (inactive) | 1.7e-05 (inactive) | 0.00508 (inactive) | 14.6% (inactive) | 19.9% (inactive)
22 | Cc1nc(SCC(=O)N2CCC(C(N)=O)CC2)n[nH]1 | 516 | -17.1% (inactive) | -2.4% (inactive) | 98.4% | -33.4% (inactive) | 119% | -0.581 (inactive) | -5.6e-05 (inactive) | 0.00602 (inactive) | -0.32% (inactive) | -1.6% (inactive)
23 | CCCCc1ccc(NC(=O)COCC)cc1 | 366 | -2.7% (inactive) | -8.1% (inactive) | 110% | -34.5% (inactive) | 98.4% | -0.585 (inactive) | 1.7e-05 (inactive) | 0.00366 (inactive) | -24.8% (inactive) | -77.1% (inactive)
24 | CCC(C)NC(=O)C1(C)CCC(=O)N1Cc1ccccc1OC (stereo not drawn) | 406 | -14.1% (inactive) | -3.9% (inactive) | 105% | -15.7% (inactive) | 93.9% | -0.512 (inactive) | 0.000141 (inactive) | 0.00751 (inactive) | 12.9% (inactive) | 22.5% (inactive)
25 | NC(=O)c1c(NC(=O)CSc2nnc(-c3ccco3)n2-c2ccccc2)sc2c1CCC2 | 577 | -15.4% (inactive) | -3.6% (inactive) | 115% | 50.4% (inactive) | 132% | -0.525 (inactive) | 0.00013 (inactive) | 0.00489 (inactive) | 30.1% (inactive) | 32.9% (inactive)
26 | C[N+]1=C2CCCCCN2C(O)(c2ccccc2)C1 (stereo not drawn) | 546 | -3% (inactive) | 6.3% (inactive) | 110% | -1.4% (inactive) | 130% | -0.56 (inactive) | -3.1e-05 (inactive) | 0.00533 (inactive) | 12.5% (inactive) | 17.2% (inactive)
27 | CSc1nnc2c3ccccc3n(Cc3ccccc3)c2n1 | 295 | -0.5% (inactive) | 3.5% (inactive) | 92.5% | 30.6% (inactive) | 86.1% | -0.45 (inactive) | -4.8e-05 (inactive) | 0.00511 (inactive) | 19.7% (inactive) | 17% (inactive)
28 | CCOC(=O)C1=C(C)Nc2ncnn2C1c1ccccc1F (stereo not drawn) | 469 | -5.9% (inactive) | -7.1% (inactive) | 81.7% | -49.3% (inactive) | 102% | -0.559 (inactive) | -1.9e-05 (inactive) | 0.00641 (inactive) | -5.35% (inactive) | -2.56% (inactive)

From PubChem BioAssay
